CHRM1 PAM: human M1 muscarinic receptor positive allosteric modulators, primary screen, CHO-K1 cells, Fluo-8 calcium fluorescence, 1536-well; Muscarinic acetylcholine receptor M1 (Homo sapiens), P11229; activation, % at 3 µM; actives 0.088% (n = 360,000); CHO-K1 hM1, ACh EC20; 0% = ACh EC20, 100% = maximal ACh; in the data active means activation above about 19%, passing the limit was not always enough
CHRM1 agonist: human M1 muscarinic receptor agonists, primary screen, Fluo-8 calcium fluorescence, CHO-K1 cells, HTS. Muscarinic acetylcholine receptor M1 (Homo sapiens), P11229. activation, % at 3 µM. CHO-K1 hM1, agonist mode; 0% DMSO, 100% acetylcholine EC100. actives 0.33% (n = 360,000). AID 588814, 2011;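 active means activation above the run's mean compound activation plus 3 SD, cut at about 16% in these data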;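 further: peak over basal fluorescence ratio within a 140 s kinetic read after compound addition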
m5-HT2A agonist: mouse Htr2a agonists via beta-arrestin recruitment, primary screen, cell-based, luminescence | CHO-K1 mHTR2A beta-arrestin complementation; percent of 30 µM serotonin response | 5-hydroxytryptamine receptor 2A (Mus musculus), P35363 | activation, % at 7.6 µM | actives 0.66% (n = 360,000);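 active means activation above a run cutoff, the mean activation of all tested compounds plus 3 SD, cut at about 14% in these data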;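 further: 0% = plate median of compound wells and 100% = 30 µM serotonin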
Target sequence (P35363 whole entry, looked up): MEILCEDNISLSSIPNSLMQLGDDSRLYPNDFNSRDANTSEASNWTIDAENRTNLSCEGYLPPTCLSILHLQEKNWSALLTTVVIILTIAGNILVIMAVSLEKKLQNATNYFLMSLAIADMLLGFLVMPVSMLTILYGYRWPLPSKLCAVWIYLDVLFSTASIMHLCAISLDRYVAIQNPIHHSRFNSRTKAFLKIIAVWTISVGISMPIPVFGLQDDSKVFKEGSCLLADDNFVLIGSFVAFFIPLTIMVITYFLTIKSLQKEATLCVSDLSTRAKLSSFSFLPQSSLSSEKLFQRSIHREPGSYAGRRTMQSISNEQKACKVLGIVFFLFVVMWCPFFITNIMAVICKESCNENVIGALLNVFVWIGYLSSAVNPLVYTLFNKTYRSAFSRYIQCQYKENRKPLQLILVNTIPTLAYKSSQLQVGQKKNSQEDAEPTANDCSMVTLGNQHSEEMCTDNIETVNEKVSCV
CHRM1 antagonist: human M1 muscarinic receptor antagonists, primary screen, CHO-K1 cells, Fluo-8 calcium fluorescence, 1536-well | Muscarinic acetylcholine receptor M1 (Homo sapiens), P11229 | CHO-K1 hM1, ACh EC80 antagonist | inhibition, % at 3 µM | actives 1.3% (n = 360,000);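 active means percent inhibition above its own plate's cutoff, namely the mean of that plate's compound wells plus 3 SD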;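 further: peak over basal fluorescence ratio during 140 s after agonist addition; 0% = ACh EC80 plus DMSO and 100% = DMSO alone without agonist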
TAAR1 ag: human TAAR1 agonists, primary screen, Fluo-8 calcium fluorescence, CHO RD-HGA16 cells; Trace amine-associated receptor 1 (Homo sapiens), Q96RJ0; vehicle wells 0%, saturating PEA agonist 100%; activation, % at 3 µM; actives 0.99% (n = 360,000);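 active means activation above the mean activation of all test compounds in the run plus 3 SD, cut at about 38% in these data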
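Repeats: no replicates (n 1) | Material: CHO-derived RD-HGA16 cells with stable Gα16 and human TAAR1 | Technique: Kinetic Fluo-8 calcium fluorescence | Schedule: 17-24 h seeding, 75 min 37 °C dye, 30 min RT | Evaluation: % activation from peak over basal fluorescence ratio, DMSO-to-PEA scaled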
TAAR1 antagonist: human TAAR1 antagonists, primary screen, Fluo-8 calcium fluorescence, CHO RD-HGA16 cells | Trace amine-associated receptor 1 (Homo sapiens), Q96RJ0 | antagonist | inhibition, % at 3 µM | actives 1.5% (n = 360,000) | AID 624466, 2012;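 active means inhibition above a per-plate cutoff, the mean inhibition of test compounds on that plate plus 3 SD, cut at about 49% in these data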;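 further: 0% = DMSO plus EC80 beta-PEA response and 100% = DMSO alone without agonist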
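Assay system: CHO-derived RD-HGA16 cells stably expressing human TAAR1 plus Gα16. Timing: 140 s kinetic read after compound, 140 s after agonist. Technique: kinetic Fluo-8 calcium fluorescence measurement. Measure: % inhibition of agonist calcium response.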
Numbers without * were called inactive; ! = not active in a repeat. An excerpt weighted towards active compounds, which were near 3.9% of everything screened.

COc1ccnc(Oc2ccccc2)c1C(N)=O was read as CHRM1 PAM 6.0, CHRM1 agonist -2.3, m5-HT2A agonist 1.4, CHRM1 antagonist -5.2, TAAR1 ag -0.3 and TAAR1 antagonist 11.1.
CCOC(=O)CCNCc1ccc(F)cc1 was read as CHRM1 PAM -9.7, CHRM1 agonist -1.5, m5-HT2A agonist -3.0, CHRM1 antagonist 40.0*, TAAR1 ag 0.5 and TAAR1 antagonist -2.3.
OC(COCC1CC=CCC1)Cn1cnc2ccccc21 (stereo not drawn) was read as CHRM1 PAM 23.7*, CHRM1 agonist 1.8, m5-HT2A agonist 7.7, CHRM1 antagonist -12.2, TAAR1 ag 4.3 and TAAR1 antagonist -13.8.
Screening CCN(CC)S(=O)(=O)c1cccc(NC(=O)CNc2cccc(S(=O)(=O)N3CCOCC3)c2)c1 returned CHRM1 PAM -7.6, CHRM1 agonist -1.9, m5-HT2A agonist -2.6 and CHRM1 antagonist 33.4*.
`O=C(c1ccccc1)c1ccc(OCCCN2CCCCC2)cc1` gave CHRM1 PAM -21.4, CHRM1 agonist -6.1, m5-HT2A agonist -0.6, CHRM1 antagonist 34.0*, TAAR1 ag 6.0 and TAAR1 antagonist -7.1.
`NS(=O)(=O)c1cccc(NC(=O)COC(=O)C2(c3cccc(F)c3)CCCC2)c1` gave CHRM1 PAM 0.8, CHRM1 agonist -4.1, m5-HT2A agonist -0.2, CHRM1 antagonist -0.8, TAAR1 ag 6.0 and TAAR1 antagonist 52.5*.
`O=C(COc1ccc(S(=O)(=O)N2CCOCC2)cc1)Nc1ccc(Br)cc1` gave CHRM1 PAM -0.2, CHRM1 agonist -0.6, m5-HT2A agonist -8.1, CHRM1 antagonist -1.3, TAAR1 ag 11.2 and TAAR1 antagonist 43.5.
O=C(Nc1ccc(Cl)cc1)N(CCCN1CCOCC1)Cc1cccs1 was read as CHRM1 PAM -12.0, CHRM1 agonist -9.0, m5-HT2A agonist 7.1, CHRM1 antagonist 4.8, TAAR1 ag 5.1 and TAAR1 antagonist 0.2.
`COC(=O)[C@]12CCCCC=C1N(CCc1ccc(OC)c(OC)c1)C(=O)[C@H](CC(=O)N1CCC(c3ccccc3)CC1)C2` gave m5-HT2A agonist 0.8, TAAR1 ag 4.7 and TAAR1 antagonist 67.0*.
For CN(CC(=O)NCC(=O)Nc1ccc(F)cc1)CC(=O)Nc1ccc(Cl)c(C(F)(F)F)c1 the results were CHRM1 PAM -0.2, CHRM1 agonist -0.8, m5-HT2A agonist -5.3, CHRM1 antagonist 7.9, TAAR1 ag 0.8 and TAAR1 antagonist 3.0.
O=C(Nc1nc2c(s1)CN(Cc1ccccc1)CC2)C1CCC1 was read as CHRM1 PAM -10.2, CHRM1 agonist -7.6, m5-HT2A agonist 0.1, CHRM1 antagonist 45.6*, TAAR1 ag 2.4 and TAAR1 antagonist -3.1.
For COc1ccc(CN2CCN(C3CCC3)CC2CCO)c(C)c1C (stereo not drawn) the results were CHRM1 PAM 8.2, CHRM1 agonist -3.7, m5-HT2A agonist -8.6, CHRM1 antagonist -23.6, TAAR1 ag 0.3 and TAAR1 antagonist -24.3.
Screening CCC(C)Sc1cccc(-c2nc3cc(C)ccn3c2NCc2ccccc2)c1 (stereo not drawn) returned CHRM1 PAM -19.8, CHRM1 agonist -8.3, m5-HT2A agonist -14.1, CHRM1 antagonist 42.8*, TAAR1 ag 6.0 and TAAR1 antagonist 77.5*!.

Screening results (PubChem BioAssay)
